Source: PMC8381683 (Pharmacology Research & Perspectives, 2021)
pKi: −log10 of the molar value. Read-outs that look alike come from different tables or passages of the source.

How the values were obtained:
C57BL/6J mice [1] = assay: Food intake in the mouse; format: in vivo
Method in brief: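 C57BL/6J mice (24–26 g) single-housed on a reversed 12 h/12 h cycle, lights off at 9:00 a.m. Test compound given p.o. (vehicle 1% methylcellulose in water, 10 ml/kg) or i.p. 15 min before lights-off. Food consumption recorded at 1:00 p.m., 4 h after lights-off. 8 mice per group.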

[2] = test system: DA turnover in the rat striatum; assay: In vivo DA turnover and serotonin biomarkers in the rat striatum
C57BL/6J mice [3] = assay: Spontaneous locomotor activity in the mouse; format: in vivo; details: p.o.
[4] = 10 mg/kg, p.o., male Swiss mice, ref Ligneau et al. 29, cited from earlier work
human NET (SLC6A2) = human NET (SLC6A2) (Homo sapiens, UniProt P23975); assay: fluorescence-based neurotransmitter transporter uptake assay, NET; format: cell-based
human DAT (SLC6A3) = human DAT (SLC6A3) (Homo sapiens, UniProt Q01959); assay: cell-based
C57BL/6J mice [5] = assay: Effect of pitolisant on solriamfetol- or modafinil-induced locomotor activity; format: in vivo, mouse; details: pitolisant 20 mg/kg, p.o.
[6] = cited from earlier work
[7] = for Brain C max at pharmacologically active doses / Brain C max at pharmacologically active doses (molar): male, Swiss, mouse, in vivo, po; for Brain AUC0-8h / Brain C max / Brain C max (molar): 10 mg/kg, p.o., male Swiss mice
human SERT (SLC6A4) = human SERT (SLC6A4) (Homo sapiens, UniProt P31645); assay: cell-based; format: cell-based
male Wistar rats = assay: Behavioral drug sensitization in the rat; format: in vivo
Method in brief: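 Male Wistar rats (240–270 g) habituated 1 h in the test room before each daily session. Dosed p.o. (vehicle 1% methylcellulose, 4 ml/kg) or i.p. (saline) immediately before placement in the same dim (5 lux) 76×76 cm open field. Five sessions between 1 and 5 p.m. on 5 successive days. Locomotion video-tracked for 40 min. n=5–6. ANOVA/Fisher's LSD versus vehicle; paired t test versus day 1.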

[8] = test system: extracellular DA in the rat nucleus accumbens; details: cited from earlier work
[9] = test system: tele-methylhistamine in the brain of mice; details: cited from earlier work
in vivo = details: male, Swiss, mouse, po, 10 mg/kg
[10] = target: human H3 histamine receptor (Homo sapiens, UniProt Q9Y5N1); assay: [35S]-GTPγS functional binding assay on the H3 histamine receptor; format: biochemical
[11] = test system: tele-methylhistamine in the brain of mice; assay: Assay of tele-methylhistamine in the brain of mice; format: in vivo, mouse; details: 30 and 100 mg/kg, p.o., 90 min after treatment
Method in brief: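 Male OF1 mice (22–25 g) fasted 16 h, then dosed orally with test compound or vehicle (1% methylcellulose in water, 10 ml/kg). Killed 90 min later. Brain homogenised in 10 volumes ice-cold 0.4 N perchloric acid and centrifuged 2000 g, 30 min, 4℃. Supernatant stored at −20℃. Tele-methylhistamine measured by enzyme immunoassay.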

[12] = test system: extracellular DA in the rat nucleus accumbens; assay: In vivo microdialysis in the rat nucleus accumbens; details: p.o.
Method in brief: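 Under chloral hydrate (400 mg/kg i.p.), rats received a stereotaxic guide cannula in nucleus accumbens (AP +1.2 mm from bregma, […], DV −5.8 mm from dura). Recovery ≥5 days, single-housed. In freely moving rats, extracellular DA sampled via a 2-mm microdialysis probe after oral test compound or vehicle (1% methylcellulose in water, 5 ml/kg). n=5–8. ANOVA/Dunnett versus vehicle.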

[13] = D-amphetamine i.p., dose and time not given
[14] = 64 mg/kg, i.p., fifth day of repeated administration

Sequence of human NET (SLC6A2) (P23975 1-628 isoform P23975-2): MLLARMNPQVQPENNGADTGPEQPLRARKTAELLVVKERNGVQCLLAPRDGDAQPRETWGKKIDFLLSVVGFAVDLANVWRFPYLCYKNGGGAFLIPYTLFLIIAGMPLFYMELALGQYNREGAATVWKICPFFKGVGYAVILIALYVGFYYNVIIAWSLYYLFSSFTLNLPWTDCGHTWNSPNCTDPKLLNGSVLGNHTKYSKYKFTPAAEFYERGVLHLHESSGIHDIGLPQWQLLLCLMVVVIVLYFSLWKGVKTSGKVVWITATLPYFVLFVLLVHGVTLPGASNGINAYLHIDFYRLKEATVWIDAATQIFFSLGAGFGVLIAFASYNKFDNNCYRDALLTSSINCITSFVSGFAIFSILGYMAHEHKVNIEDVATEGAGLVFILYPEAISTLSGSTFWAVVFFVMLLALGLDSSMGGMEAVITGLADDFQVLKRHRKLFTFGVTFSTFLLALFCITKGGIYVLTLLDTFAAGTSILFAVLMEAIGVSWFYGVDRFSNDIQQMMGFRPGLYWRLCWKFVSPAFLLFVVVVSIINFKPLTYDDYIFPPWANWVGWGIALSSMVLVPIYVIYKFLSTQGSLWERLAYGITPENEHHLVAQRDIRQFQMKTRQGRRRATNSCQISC
Sequence of human SERT (SLC6A4) (P31645 whole entry): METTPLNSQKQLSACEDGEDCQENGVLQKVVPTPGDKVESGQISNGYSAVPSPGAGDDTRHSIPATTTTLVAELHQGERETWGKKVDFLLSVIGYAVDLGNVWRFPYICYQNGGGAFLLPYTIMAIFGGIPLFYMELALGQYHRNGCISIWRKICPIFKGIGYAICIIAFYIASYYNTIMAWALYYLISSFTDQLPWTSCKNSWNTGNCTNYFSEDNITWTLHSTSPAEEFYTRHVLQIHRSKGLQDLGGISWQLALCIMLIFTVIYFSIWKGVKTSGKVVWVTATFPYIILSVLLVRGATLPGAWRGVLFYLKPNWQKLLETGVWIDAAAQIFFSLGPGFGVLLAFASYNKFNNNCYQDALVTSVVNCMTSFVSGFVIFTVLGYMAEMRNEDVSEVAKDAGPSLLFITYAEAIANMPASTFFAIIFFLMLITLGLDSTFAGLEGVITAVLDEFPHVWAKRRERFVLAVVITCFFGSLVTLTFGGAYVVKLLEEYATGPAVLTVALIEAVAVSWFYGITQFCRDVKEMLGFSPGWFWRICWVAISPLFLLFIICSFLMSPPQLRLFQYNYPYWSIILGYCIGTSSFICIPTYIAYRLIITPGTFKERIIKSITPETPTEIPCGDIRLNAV
Sequence of human H3 histamine receptor (Q9Y5N1 whole entry): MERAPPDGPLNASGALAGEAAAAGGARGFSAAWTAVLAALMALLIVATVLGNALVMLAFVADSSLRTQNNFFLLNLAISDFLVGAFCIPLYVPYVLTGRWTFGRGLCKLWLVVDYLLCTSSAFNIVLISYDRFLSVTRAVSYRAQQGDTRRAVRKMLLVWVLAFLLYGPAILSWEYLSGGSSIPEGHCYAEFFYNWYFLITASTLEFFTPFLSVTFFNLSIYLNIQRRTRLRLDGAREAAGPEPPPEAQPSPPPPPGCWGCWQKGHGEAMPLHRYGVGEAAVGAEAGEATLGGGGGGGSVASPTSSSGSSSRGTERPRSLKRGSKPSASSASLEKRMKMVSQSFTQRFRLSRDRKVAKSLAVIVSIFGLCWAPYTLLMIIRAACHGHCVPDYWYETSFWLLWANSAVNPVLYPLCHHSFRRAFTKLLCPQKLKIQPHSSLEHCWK
Sequence of human DAT (SLC6A3) (Q01959 whole entry): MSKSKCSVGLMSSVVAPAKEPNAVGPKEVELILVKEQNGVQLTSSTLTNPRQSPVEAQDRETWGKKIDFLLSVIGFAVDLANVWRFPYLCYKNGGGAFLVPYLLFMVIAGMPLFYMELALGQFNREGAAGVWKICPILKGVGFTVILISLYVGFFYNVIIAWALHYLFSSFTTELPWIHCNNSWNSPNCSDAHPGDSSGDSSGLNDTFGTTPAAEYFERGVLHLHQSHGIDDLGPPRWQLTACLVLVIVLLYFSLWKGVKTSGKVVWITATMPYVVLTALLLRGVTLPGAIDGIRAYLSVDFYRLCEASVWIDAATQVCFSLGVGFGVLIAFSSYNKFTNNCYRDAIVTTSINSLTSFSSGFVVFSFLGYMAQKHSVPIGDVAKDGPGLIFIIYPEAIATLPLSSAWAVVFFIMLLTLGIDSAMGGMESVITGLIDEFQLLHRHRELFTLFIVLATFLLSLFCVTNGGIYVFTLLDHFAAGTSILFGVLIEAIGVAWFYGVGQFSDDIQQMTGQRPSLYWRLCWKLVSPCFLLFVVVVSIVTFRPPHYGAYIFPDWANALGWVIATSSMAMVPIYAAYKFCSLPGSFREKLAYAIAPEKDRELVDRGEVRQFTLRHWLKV

What does the source list for `C[C@H](N)Cc1ccccc1` [D‐amphetamine]?
decrease in food consumption compared with controls (4 h) (C57BL/6J mice [1]; 3 mg/kg, i.p.): 56%; change of DA in the rat striatum [2, 13]: +25%; change of DOPAC in the rat striatum [2, 13]: −15%

With `Cl.Clc1ccc(CCCOCCCN2CCCCC2)cc1` [Pitolisant, 1‐{3‐[3‐(4‐Chlorophenyl)propoxy]propyl}piperidine, hydrochloride] as the compound, how does the “effect on cumulative locomotor activity over 5.5 h post-dosing” value (C57BL/6J mice [3]; 10 and 20 mg/kg) read?
Its value is “no significant effect”.

What about the “effect on food intake during the initial 4 h of the night phase” value (C57BL/6J mice [1]; 10 and 20 mg/kg, p.o.) of the same compound?
The value was “did not modify”.

And the “Brain/plasma AUC ratio” value ([4]; AUC0-8h)?
Its value is 23.5.

What about the “Brain AUC0-8h” value [4] of the same compound?
Its value is 34 686 ng/g × h.

What about the “Brain C max (molar)” value [4] of the same compound?
The value was 35 µM.

What about the “Brain T max” value [4] of the same compound?
Its value is 30 min.

What about the “Plasma AUC0-8h” value [4] of the same compound?
The value was 1475 ng·h/mL.

And the “Plasma C max” value [4]?
The value was 441 ± 69 ng/mL.

And the “Plasma T max” value [4]?
The value was 30 min.

What about the pKi (human NET (SLC6A2)) of the same compound?
Its pKi is 5.60.

What about the pKi (human DAT (SLC6A3)) of the same compound?
The pKi was 5.39.

And the “reduction of modafinil-induced hyperlocomotion” value (C57BL/6J mice [5]; modafinil 64 mg/kg)?
The value was 58%.

And the “effect on modafinil-induced hyperlocomotion” value (C57BL/6J mice [5]; modafinil 128 mg/kg)?
Its value is “not further reduced”.

What about the “effect on solriamfetol-induced hyperlocomotion” value (C57BL/6J mice [5]; solriamfetol 30 mg/kg) of the same compound?
The value was “fully normalized”.

What about the “reduction of solriamfetol-induced hyperlocomotion” value (C57BL/6J mice [5]; solriamfetol 100 mg/kg) of the same compound?
The value was 68%.

What about the “plasma exposure (C max) in human at therapeutic dose” value ([6]; at 40 mg) of the same compound?
Its value is ~ 36 ng/ml.

What about the “Brain C max at pharmacologically active doses” value [7] of the same compound?
The value was 10 000-20 000.

What about the “Brain C max at pharmacologically active doses (molar)” value [7] of the same compound?
The value was 35–70 µM.

And the pKi (human SERT (SLC6A4))?
Its pKi is 5.24.

What about the “locomotor effect in rats” value (male Wistar rats; 10 mg/kg, i.p., acute or after 5-day-repeated administrations) of the same compound?
Its value is “no hyperlocomotion effects”.

What about the “effect on levels of extracellular DA in the rat nucleus accumbens” value [8] of the same compound?
Its value is “no effect”.

And the “ED50, enhancement of brain tele-methylhistamine level” value ([9]; p.o., in mice)?
Its value is 1.6 mg/kg.

Which results are given for `NC(=O)C[S+]([O-])C(c1ccccc1)c1ccccc1` (stereo not drawn) [Modafinil]?
reduction in food intake (4 h) (C57BL/6J mice [1]; 64 mg/kg, p.o.): 40%; reduction in food intake (4 h) (C57BL/6J mice [1]; 96 mg/kg, p.o.): 76%; reduction in food intake (4 h) (C57BL/6J mice [1]; 128 mg/kg, p.o.): 96%; pKi (human NET (SLC6A2)): < 5.00; hNET Ki (human NET (SLC6A2); CHO cells expressing human NET, Ki from IC50 by Cheng-Prusoff): inactive; AUC(0-t) (in vivo): 2160 ng·h/mL; Kp (in vivo): 1.1; Brain AUC0-8h [7]: 2298 ng·h/g; Brain C max [7]: 965 ± 156 ng/g; Brain C max (molar) [7]: 3.5 µM; Brain C max at pharmacologically active doses [7]: 6000-12 000; Brain C max at pharmacologically active doses (molar) [7]: 22–45 µM; Kb [10]: > 10 µM; increase of rat locomotor activity versus controls (male Wistar rats; 64 mg/kg, i.p., acute administration (day 1)): +145%; increase of rat locomotor activity versus control rats (male Wistar rats; [14]): 419%; increase of rat locomotor activity versus same treated rats at day 1 (male Wistar rats; [14]): 53%; potency in enhancing brain tele-methylhistamine level compared with pitolisant ([9]; mice): less potent

With `NC(=O)OC[C@H](N)Cc1ccccc1` [Solriamfetol] as the compound, how does the “effect on cumulative locomotor activity over 5.5 h post-dosing” value (C57BL/6J mice [3]; 30 mg/kg) read?
The value was “no effect”.

And the “inhibition of food intake (4 h)” value (C57BL/6J mice [1]; 30 mg/kg, p.o.)?
The value was 25%.

And the “inhibition of food intake (4 h)” value (C57BL/6J mice [1]; 100 mg/kg, p.o.)?
Its value is 40%.

And the “effect on tele-methylhistamine levels in the brain of mice” value [11]?
Its value is “no significant effect”.

And the “effect on tele-methylhistamine levels in the brain of mice” value ([11]; listed as solriamfetol)?
Its value is “no effect”.

And the pKi (human NET (SLC6A2))?
Its pKi is 5.32.

And the “change of DOPAC in the rat striatum” value ([2]; 30 mg/kg, p.o., 60 min)?
The value was −11%.

And the “effect on DOPAC/DA ratio relative to that of D-amphetamine (2 mg/kg, i.p.)” value ([2]; 30 mg/kg, p.o., 60 min)?
Its value is “about 50%”.

And the “change of DA in the rat striatum” value ([2]; 30 mg/kg, p.o., 60 min, not significant)?
Its value is “+4%”.

And the “decrease in the DOPAC/DA ratio in the rat striatum” value ([2]; 30 mg/kg, p.o., 60 min after the dose)?
Its value is 14%.

What about the “effect on 5-HIAA/5-HT ratio in the rat striatum” value ([2]; 3 and 30 mg/kg, p.o., 60 min after dosage) of the same compound?
The value was “No effect”.

What about the pKi (human DAT (SLC6A3)) of the same compound?
The pKi was 5.62.

And the AUC(0-t) (in vivo)?
Its AUC(0-t) is 1150 ng·h/mL.

And the Kp (in vivo)?
Its Kp is 9.6.

And the “effect on extracellular levels of DA in the nucleus accumbens” value ([12]; 30 mg/kg)?
The value was “no effects”.

And the “increase of extracellular levels of DA in the nucleus accumbens” value ([12]; 100 mg/kg, 30 min after administration)?
Its value is “+138 % of basal levels”.

What about the “AUC of extracellular DA (% basal dopamine level), enhancement” value ([12]; 100 mg/kg, 90 min (1.5 h) post-administration period) of the same compound?
The value was 123%.

What about the “plasma exposure (C max) in human at therapeutic dose” value ([6]; at 150 mg) of the same compound?
Its value is ~ 820 ng/ml.

What about the “Brain AUC0-8h” value [7] of the same compound?
The value was 10 990 ng/g × h.

And the “Brain C max” value [7]?
Its value is 3935 ± 452 ng/g.

And the “Brain C max (molar)” value [7]?
The value was 20 µM.

What about the “Brain C max at pharmacologically active doses” value [7] of the same compound?
The value was 12 000-40 000.

And the “Brain C max at pharmacologically active doses (molar)” value [7]?
The value was 60–200 µM.

And the Kb [10]?
The Kb was over 10 µM.

What about the pKi (human SERT (SLC6A4)) of the same compound?
The pKi was under 5.00.

And the “hSERT Ki” value (human SERT (SLC6A4); HEK293 cells expressing human SERT, Ki from IC50 by Cheng-Prusoff)?
Its value is “inactive”.

And the “locomotor effect in rats” value (male Wistar rats; 60 mg/kg, p.o., over the 5-day repeated administration period)?
The value was “no significant locomotion effect”.

What about the “locomotor effect in rats” value (male Wistar rats; 100 mg/kg, p.o., acute) of the same compound?
The value was “no acute effects”.

And the “increase of rat locomotor activity versus controls” value (male Wistar rats; 100 mg/kg, p.o., day 5)?
The value was 185%.

And the “increase of rat locomotor activity versus same treated rats at day 1” value (male Wistar rats; 100 mg/kg, p.o., day 5)?
The value was 106%.
